The record followed here is ChEMBL document CHEMBL1130064, “Substituted N-phenylisothioureas: potent inhibitors of human nitric oxide synthase with neuronal isoform selectivity” (J Med Chem, 1997).

For series [1], the target named is T1, Nitric oxide synthase 3 (Homo sapiens, UniProt P29474).
T1 sequence (P29474 whole entry): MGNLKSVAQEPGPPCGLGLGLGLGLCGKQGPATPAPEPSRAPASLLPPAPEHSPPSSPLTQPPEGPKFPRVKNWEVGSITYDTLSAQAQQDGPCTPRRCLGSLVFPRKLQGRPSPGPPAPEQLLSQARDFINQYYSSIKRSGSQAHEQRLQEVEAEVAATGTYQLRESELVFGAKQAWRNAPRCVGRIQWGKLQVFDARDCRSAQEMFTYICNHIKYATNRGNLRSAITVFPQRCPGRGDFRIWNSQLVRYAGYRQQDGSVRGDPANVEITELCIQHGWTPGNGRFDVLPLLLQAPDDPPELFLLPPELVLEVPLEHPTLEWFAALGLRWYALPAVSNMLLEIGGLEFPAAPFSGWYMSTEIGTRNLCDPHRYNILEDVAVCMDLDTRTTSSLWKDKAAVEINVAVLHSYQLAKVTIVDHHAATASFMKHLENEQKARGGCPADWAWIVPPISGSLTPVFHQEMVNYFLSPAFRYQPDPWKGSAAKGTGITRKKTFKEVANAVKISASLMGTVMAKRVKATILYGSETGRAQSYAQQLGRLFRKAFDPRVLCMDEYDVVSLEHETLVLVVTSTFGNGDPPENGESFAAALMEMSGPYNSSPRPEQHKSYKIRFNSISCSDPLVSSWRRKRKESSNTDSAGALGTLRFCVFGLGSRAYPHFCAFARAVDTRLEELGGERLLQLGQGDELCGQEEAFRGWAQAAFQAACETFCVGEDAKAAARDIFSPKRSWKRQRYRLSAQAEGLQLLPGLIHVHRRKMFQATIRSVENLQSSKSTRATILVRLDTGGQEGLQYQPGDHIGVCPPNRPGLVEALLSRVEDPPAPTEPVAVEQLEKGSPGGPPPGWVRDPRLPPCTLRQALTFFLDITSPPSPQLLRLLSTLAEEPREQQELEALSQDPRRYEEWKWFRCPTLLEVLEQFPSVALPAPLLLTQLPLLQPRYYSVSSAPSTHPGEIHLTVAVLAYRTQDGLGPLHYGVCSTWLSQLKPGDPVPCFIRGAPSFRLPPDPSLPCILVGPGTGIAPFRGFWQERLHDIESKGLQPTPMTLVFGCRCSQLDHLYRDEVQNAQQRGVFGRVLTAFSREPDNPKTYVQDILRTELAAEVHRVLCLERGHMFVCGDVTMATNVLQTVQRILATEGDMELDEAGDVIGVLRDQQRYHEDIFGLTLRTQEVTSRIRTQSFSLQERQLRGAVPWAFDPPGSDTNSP
Nature of the series: Inhibitory activity against human vascular endothelial nitric oxide synthase. An outline of the steps:
(§1)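 Purified human enzymes were used, with iNOS purified from the DLD-1 colorectal adenocarcinoma line. Percent inhibition was measured at three or more inhibitor concentrations and converted to inhibition constants (Ki).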

The target in series [2] is T2, Nitric oxide synthase, inducible (Homo sapiens, UniProt P35228). Nature of the series: Inhibitory activity against human inducible nitric oxide synthase (iNOS). An outline of the steps: as §1
Series [3] has as its target T3, Nitric oxide synthase 1 (Homo sapiens, UniProt P29475). In words: Inhibitory activity against human neuronal nitric oxide synthase in brain (nNOS). In kind it is tissue-based.
Series [4] concerns the target T4, Nitric oxide synthase 3 (Homo sapiens) (UniProt P29474).
T4 sequence (whole entry): T1 sequence (P29474 whole entry)
Nature of the series: Percent inhibition of human Vascular Endothelial nitric oxide synthase at a concentration of 25 uM. Conditions: at 25 µM.

Series [5] has as its target T2, Nitric oxide synthase, inducible. In words: Percent inhibition of Human inducible Nitric Oxide Synthase (iNOS) at a concentration of 25 uM. Conditions: at 25 µM. An outline of the steps: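 Human iNOS purified from the DLD-1 colorectal adenocarcinoma cell line. Percent inhibition of the enzyme was measured with test compound present.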
The target of series [6] is T3, Nitric oxide synthase 1. Nature of the series: Percent inhibition of human Neuronal nitric oxide synthase at a concentration of 25 uM. To be noted: at 25 µM.
Series [7] in a line: The half life was determined. In kind it is ADME.
Series [8] can be described thus: Clearance was determined. Type of series: ADME, organism-based. Conditions: in vivo.
Series [9] in a line: Michaelis-Menten constant was determined. In kind it is ADME. Summed up: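 Human nNOS conversion of L-arginine to L-citrulline was measured over a range of arginine with inhibitor at 0, 150 and 300 nM. Velocities were fitted to V = Vmax[S]/{[S] + Km(1 + [I]/Ki)} to give Km.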
The target of series [10] is T3, Nitric oxide synthase 1. Nature of the series: Percent inhibition of human Neuronal nitric oxide synthase in brain (nNOS) at a concentration of 25 uM. Type of series: tissue-based. Conditions: at 25 µM.

T3 sequence (P29475 whole entry): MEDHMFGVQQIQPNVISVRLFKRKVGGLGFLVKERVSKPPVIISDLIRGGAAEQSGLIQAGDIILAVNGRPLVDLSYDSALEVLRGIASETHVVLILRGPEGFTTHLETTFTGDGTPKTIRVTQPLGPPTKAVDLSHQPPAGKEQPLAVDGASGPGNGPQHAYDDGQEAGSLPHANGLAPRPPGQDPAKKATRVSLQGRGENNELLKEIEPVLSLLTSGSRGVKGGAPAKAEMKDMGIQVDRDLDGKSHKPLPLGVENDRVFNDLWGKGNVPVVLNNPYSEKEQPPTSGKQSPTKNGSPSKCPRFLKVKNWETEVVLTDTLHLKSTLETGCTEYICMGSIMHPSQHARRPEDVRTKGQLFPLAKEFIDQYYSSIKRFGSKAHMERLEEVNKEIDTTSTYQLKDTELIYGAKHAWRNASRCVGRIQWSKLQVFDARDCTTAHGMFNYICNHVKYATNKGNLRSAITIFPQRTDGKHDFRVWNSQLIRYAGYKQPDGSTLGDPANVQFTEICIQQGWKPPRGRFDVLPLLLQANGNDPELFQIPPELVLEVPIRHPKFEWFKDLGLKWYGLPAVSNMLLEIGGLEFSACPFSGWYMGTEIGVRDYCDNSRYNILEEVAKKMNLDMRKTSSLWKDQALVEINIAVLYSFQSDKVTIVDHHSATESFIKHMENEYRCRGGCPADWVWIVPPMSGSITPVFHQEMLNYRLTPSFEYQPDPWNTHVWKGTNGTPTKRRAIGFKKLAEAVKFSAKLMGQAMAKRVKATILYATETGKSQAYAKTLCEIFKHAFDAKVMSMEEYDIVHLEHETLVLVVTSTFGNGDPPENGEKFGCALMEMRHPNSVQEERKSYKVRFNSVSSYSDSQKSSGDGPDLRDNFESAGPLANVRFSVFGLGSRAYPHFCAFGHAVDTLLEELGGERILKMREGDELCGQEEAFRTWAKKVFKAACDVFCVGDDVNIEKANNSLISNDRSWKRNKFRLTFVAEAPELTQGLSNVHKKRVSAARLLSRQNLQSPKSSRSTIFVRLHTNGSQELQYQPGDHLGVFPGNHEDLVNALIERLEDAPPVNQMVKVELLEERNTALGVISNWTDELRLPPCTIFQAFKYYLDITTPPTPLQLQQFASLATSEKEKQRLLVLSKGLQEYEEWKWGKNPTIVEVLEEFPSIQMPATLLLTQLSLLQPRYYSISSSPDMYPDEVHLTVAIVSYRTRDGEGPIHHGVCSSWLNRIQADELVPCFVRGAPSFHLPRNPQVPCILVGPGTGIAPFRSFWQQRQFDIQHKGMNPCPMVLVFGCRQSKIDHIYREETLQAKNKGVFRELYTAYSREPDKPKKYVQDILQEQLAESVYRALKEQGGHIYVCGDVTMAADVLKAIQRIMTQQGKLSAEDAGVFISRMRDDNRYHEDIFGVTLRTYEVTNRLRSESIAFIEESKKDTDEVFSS
T2 sequence (P35228 whole entry): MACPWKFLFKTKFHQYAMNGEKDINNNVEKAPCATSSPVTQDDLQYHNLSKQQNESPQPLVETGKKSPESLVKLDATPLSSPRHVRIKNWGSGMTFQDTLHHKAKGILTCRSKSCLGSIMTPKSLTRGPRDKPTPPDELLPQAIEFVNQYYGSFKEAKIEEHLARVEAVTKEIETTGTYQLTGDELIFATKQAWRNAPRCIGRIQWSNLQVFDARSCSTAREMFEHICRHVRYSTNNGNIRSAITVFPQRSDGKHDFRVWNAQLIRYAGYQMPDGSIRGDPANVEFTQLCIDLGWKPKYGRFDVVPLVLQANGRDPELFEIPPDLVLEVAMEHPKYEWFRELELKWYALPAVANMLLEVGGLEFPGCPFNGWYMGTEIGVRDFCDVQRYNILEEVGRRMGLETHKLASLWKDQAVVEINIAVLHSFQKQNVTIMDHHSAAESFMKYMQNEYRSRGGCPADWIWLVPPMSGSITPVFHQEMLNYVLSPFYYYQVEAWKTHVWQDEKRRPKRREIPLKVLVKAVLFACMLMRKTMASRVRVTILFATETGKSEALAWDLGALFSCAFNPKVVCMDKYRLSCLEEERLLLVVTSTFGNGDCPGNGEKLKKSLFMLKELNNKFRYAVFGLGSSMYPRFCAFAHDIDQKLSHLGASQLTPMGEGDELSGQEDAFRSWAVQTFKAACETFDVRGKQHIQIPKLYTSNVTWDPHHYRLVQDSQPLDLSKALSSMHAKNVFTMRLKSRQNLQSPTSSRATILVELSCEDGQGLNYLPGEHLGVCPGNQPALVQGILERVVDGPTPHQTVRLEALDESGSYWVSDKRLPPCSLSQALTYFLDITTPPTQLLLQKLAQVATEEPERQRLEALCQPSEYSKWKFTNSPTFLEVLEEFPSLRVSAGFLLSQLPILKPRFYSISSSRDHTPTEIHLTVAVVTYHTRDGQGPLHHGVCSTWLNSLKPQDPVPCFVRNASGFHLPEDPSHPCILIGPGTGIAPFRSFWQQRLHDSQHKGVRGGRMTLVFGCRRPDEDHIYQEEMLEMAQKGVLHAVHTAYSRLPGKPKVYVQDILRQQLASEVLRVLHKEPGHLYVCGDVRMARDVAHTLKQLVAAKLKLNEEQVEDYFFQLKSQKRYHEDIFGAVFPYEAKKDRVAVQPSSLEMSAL

Consider `CCSC(=N)Nc1cccnc1`, for which the values for the Ki in [1] and in series [2] were 7 µM and 23 µM, respectively.

As to `CC(C)SC(=N)Nc1ccc(C(F)(F)F)cc1`, the affinity in series [3], expressed as Ki, was 29 µM. In addition, the inhibition in [4] and in series [5] was 0% each time.

`CCCSC(=N)Nc1ccc(C(F)(F)F)cc1`: affinity in [3] was put at a Ki of 64 µM. In addition, the inhibition (usually the change of the read-out against control, counted positive when it falls) in [4] was 0%; in series [5], 4%.

With `CCSC(=N)Nc1ccc(C(=O)O)cc1`, the affinity in [3], expressed as Ki, was 58 µM. The inhibition was 14% in series [4] and 0% in [5].

As for `CCSC(=N)Nc1ccc(C(C)C)cc1`, the affinity in series [2], expressed as Ki, was 25 µM.

Consider `CCOC(=O)c1ccc(NC(=N)SCC)cc1`, for which affinity in series [2] was put at a Ki of 63 µM.

Consider `CSC(=N)Nc1ccc(C(F)(F)F)cc1`, for which the Ki (as a rule, a measure of affinity in units of concentration, obtained from inhibition or displacement) stood at 31 µM in series [1] and 4.6 µM in [3]. Further, the inhibition in series [5] is 0%.

Turning to `CCCCSC(=N)Nc1ccc(C(F)(F)F)cc1`, the inhibition in [6], in series [4] and in [5] was 0% each time.

Take `CCSC(=N)Nc1ccc(OC(F)(F)F)cc1`: the Ki in [1] worked out at 17 µM; in [3], 0.7 µM; in [2] it was 55 µM.

As for `CCSC(=N)Nc1ccc([N+](=O)[O-])cc1`, the inhibition constant (Ki) in series [1] is 9.1 µM; in [3], 0.66 µM; in series [2], 54 µM.

For the compound `CCSC(=N)Nc1ccccc1C(F)(F)F`, the Ki in series [1] was found to be 18 µM.

Regarding `CSC(=N)Nc1ccc([N+](=O)[O-])cc1`, the inhibitory constant (Ki) in [1] was found to be 17 µM; in [3], 3.3 µM. This compound also came in with an inhibition in [5] of 0%.

Regarding `CCSC(=N)Nc1ccccc1C(C)C`, the Ki in series [3] was found to be 1.1 µM.

Turning to `CCSC(=N)Nc1ccc(Cl)cc1`, the figures for the Ki in [1], in series [3] and in [2] were 0.9 µM, 0.14 µM and 4.2 µM, respectively.

On to `CCSC(=N)Nc1ccccc1`, for which the inhibition constant Ki in [1] was 0.4 µM; in series [3] it was 0.12 µM; in series [2], 0.87 µM.

Regarding `CCSC(=N)Nc1ccc(C(F)(F)F)cc1.Cl`, the half-life is 4 min in [7] (read-out: T1/2 alpha) and 31 min in [7] (read-out: T1/2 beta). The Clearance in series [8] turned out to be 93.3 mL/min/kg. The Km (as a rule, the substrate concentration at which the rate is half of its maximum) in series [9] amounted to 2 µM. The affinity in series [2] corresponds to a Ki of 37 µM.

As to `CCSC(=N)Nc1ccncc1`, the inhibitory constant (Ki) in series [1] was 16 µM; in [3], 0.8 µM; in [2] it was 22 µM.

With `CCSC(=N)Nc1ccccn1`, the inhibition constant (Ki) worked out at 17 µM in [1] and 23 µM in series [2].

With `CSC(=N)Nc1ccc(Cl)cc1`, the Ki in [1] was 2.6 µM; in series [3], 0.57 µM; in series [2] it was 42 µM.

With `N=C(Nc1ccc(C(F)(F)F)cc1)SCc1ccccc1`, the inhibition came to 11% in series [10], 0% in series [4] and 0% in series [5].
